From ChEMBL document CHEMBL3244196, “Synthesis and analgetic activity of 1,2,3,4,5,6-hexahydro-1,6-methano-3-benzozocines” (J Med Chem, 1978)
The source made the active and inactive calls. The calls are words filed in the database; no cut-off is given here.

Key:
[1] = species on record: Mus musculus; assay: Analgesic activity in mouse by Eddy hot-plate method; type: functional
[2] = system: Rhesus monkey; assay: Psychotomimetic activity in morphine-dependent nonwithdrawn rhesus monkey assessed as antagonist activity by measuring precipitation of withdrawal symptoms at 2 to 8 mg/kg; type: organism-based, Macaca mulatta; design: dose 2-8 mg/kg; settings: in vivo
[3] = system: Rhesus monkey; assay: Toxicity in rhesus monkey assessed as physical drug dependence liability at 2 to 8 mg/kg by single dose suppression analysis; type: organism-based, Macaca mulatta; design: dose 2-8 mg/kg; settings: in vivo
Outline: (§1)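 Rhesus monkeys addicted to morphine; single-dose suppression study scoring whether the test dose supports morphine dependence, i.e. suppresses withdrawal signs. Dose range 2-4 or 2-8 mg/kg, as given in each line.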

[4] = system: Mus musculus; assay: Analgesic activity in sc dosed mouse by Eddy hot-plate method; type: functional
[5] = system: Rhesus monkey; assay: Toxicity in rhesus monkey assessed as physical drug dependence liability at 2 to 4 mg/kg by single dose suppression analysis; type: organism-based, Macaca mulatta; design: dose 2-4 mg/kg; settings: in vivo; outline: as §1
[6] = system: Rhesus monkey; assay: Psychotomimetic activity in morphine-dependent nonwithdrawn rhesus monkey assessed as antagonist activity by measuring precipitation of withdrawal symptoms at 2 to 4 mg/kg; type: organism-based, Macaca mulatta; design: dose 2-4 mg/kg; settings: in vivo

| Compound | ED50 [1] | further results |
| --- | --- | --- |
| c1ccc(CCN2CCC3CC(C2)c2ccccc23)cc1 (configuration not stated) | 8.8 mg/kg |  |
| CC(C)=CCN1CCC2CC(C1)c1ccccc12 (configuration not stated) | inactive |  |
| CCCN1CCC2CC(C1)c1ccccc12 (configuration not stated) | 16.2 mg/kg |  |
| COc1ccc2c3c1O[C@H]1[C@@H](O)C=C[C@H]4[C@@H](C2)N(C)CC[C@@]341 [CODEINE] | 7.5 mg/kg |  |
| CN1CC[C@]23c4c5ccc(O)c4O[C@H]2[C@@H](O)C=C[C@H]3[C@H]1C5 [MORPHINE] | 1.2 mg/kg |  |
| C=CCN1CCC2CC(C1)c1ccccc12 (configuration not stated) | 19.4 mg/kg |  |
| c1ccc2c(c1)C1CCNCC2C1 (configuration not stated) | 4.9 mg/kg | Activity [2]: Non-toxic; Activity [3]: Non-toxic; ED50 [4]: 6.1 mg/kg |
| CN1CC[C@@H]2CC1Cc1ccc(O)cc12 | 4.5 mg/kg |  |
| CN1CCC2CC(C1)c1ccccc12 (configuration not stated) | 4.2 mg/kg | Activity [5]: Non-toxic; ED50 [4]: 8.2 mg/kg; Activity [6]: Non-toxic |
| CN1CCC2CC1Cc1ccccc12 (configuration not stated) | 11.2 mg/kg |  |
| CC1CCN(C)CCc2ccc(O)cc21 (configuration not stated) | 12.5 mg/kg |  |
